The values that follow come from ChEMBL document CHEMBL4325842, “Design, synthesis, and biological evaluation of novel aminopyrimidinylisoindolines as AXL kinase inhibitors” (Bioorg Med Chem Lett, 2018).

In one assay the test system is A-375. The experiment in a line: Antiproliferative activity against human A375 cells after 2 days by spectrophotometric analysis. In kind it is functional. The conditions noted are these: A-375, 48 h.
For assay [1], the target named is Epidermal growth factor receptor (Homo sapiens) (UniProt P00533). The experiment in a line: Inhibition of human EGFR at 10 uM using poly[Glu:Tyr] (4:1) as substrate by [gamma-33P]-ATP assay relative to control. Put shortly: (§1)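 Commercial kinase panel screen at a single concentration of 10 μM. % inhibition was calculated as 100 minus % activity.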
Sequence of Epidermal growth factor receptor (Homo sapiens) (P00533 whole entry): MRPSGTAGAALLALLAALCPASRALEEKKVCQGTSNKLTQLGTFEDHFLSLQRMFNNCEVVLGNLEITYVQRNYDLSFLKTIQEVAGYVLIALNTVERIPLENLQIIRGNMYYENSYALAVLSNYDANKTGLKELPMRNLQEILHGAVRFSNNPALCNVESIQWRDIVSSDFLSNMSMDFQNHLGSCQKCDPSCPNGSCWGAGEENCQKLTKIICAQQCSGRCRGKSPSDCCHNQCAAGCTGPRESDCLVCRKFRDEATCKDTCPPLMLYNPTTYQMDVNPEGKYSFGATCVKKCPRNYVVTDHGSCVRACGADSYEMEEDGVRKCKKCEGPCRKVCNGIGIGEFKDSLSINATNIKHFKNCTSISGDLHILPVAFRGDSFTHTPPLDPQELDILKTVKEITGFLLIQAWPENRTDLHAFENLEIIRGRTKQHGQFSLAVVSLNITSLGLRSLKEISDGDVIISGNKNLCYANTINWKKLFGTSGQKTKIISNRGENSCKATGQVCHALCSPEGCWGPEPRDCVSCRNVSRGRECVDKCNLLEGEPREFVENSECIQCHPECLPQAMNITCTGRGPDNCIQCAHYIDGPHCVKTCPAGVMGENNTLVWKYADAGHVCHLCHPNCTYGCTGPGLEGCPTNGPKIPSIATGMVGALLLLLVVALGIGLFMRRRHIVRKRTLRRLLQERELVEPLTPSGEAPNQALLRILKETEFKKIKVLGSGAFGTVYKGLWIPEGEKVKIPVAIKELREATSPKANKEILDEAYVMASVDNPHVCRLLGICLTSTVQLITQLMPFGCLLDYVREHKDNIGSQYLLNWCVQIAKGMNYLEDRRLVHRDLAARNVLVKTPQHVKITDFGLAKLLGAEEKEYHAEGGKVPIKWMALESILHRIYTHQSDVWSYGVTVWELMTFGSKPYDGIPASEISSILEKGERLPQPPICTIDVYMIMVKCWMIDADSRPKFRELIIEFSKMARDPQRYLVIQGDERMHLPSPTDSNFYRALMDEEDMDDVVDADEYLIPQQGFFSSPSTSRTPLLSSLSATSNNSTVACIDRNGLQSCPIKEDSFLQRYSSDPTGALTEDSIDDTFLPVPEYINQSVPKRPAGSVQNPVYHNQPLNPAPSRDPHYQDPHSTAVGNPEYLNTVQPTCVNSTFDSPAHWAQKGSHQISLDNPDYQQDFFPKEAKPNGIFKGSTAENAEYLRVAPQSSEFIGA
In assay [2] the target is Serine/threonine-protein kinase Chk1 (Homo sapiens) (UniProt O14757). Briefly: Inhibition of human CHK1 at 10 uM using KKKVSRSGLYRSPSMPENLNRPR as substrate by [gamma-33P]-ATP assay relative to control. Put shortly:
as §1

Assay [3] deals with Proto-oncogene tyrosine-protein kinase ROS (Homo sapiens) (UniProt P08922). Briefly: Inhibition of human ROS at 10 uM using KKKSPGEYVNIEFG as substrate by [gamma-33P]-ATP assay relative to control. Put shortly:
(§2)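 Kinase-panel profiling (50 oncogenic kinases) run by an outside contract service. The test compound was tested at a single concentration of 10 μM. Percent inhibition was calculated as 100 minus % remaining activity.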

Assay [4] has as its target T1, Tyrosine-protein kinase receptor UFO (Homo sapiens, UniProt P30530).
T1 sequence (P30530 whole entry): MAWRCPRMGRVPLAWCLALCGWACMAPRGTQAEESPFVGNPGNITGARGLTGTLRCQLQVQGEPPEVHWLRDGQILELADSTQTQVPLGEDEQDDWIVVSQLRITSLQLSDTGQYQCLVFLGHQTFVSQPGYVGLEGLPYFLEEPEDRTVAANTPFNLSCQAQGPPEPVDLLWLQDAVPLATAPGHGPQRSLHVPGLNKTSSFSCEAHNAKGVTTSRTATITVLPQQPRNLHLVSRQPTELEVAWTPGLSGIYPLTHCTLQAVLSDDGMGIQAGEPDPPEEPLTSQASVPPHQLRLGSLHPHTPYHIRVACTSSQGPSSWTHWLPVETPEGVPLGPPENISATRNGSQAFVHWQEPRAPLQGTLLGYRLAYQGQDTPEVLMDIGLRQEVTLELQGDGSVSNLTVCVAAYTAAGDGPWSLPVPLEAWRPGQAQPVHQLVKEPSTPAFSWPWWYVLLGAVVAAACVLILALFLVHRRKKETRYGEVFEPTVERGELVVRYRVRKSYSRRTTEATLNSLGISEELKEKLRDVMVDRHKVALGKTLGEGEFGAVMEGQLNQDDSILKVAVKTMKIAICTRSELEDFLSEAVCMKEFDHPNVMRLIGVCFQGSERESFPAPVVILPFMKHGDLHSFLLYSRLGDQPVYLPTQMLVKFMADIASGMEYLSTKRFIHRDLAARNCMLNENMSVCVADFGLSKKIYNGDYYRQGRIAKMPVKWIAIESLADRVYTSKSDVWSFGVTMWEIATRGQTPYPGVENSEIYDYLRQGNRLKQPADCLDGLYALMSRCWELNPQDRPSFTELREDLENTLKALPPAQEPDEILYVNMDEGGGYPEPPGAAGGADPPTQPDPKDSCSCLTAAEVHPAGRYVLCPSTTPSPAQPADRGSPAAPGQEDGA
Briefly: Inhibition of N-terminal His-tagged recombinant human AXL (473 to end amino acids) expressed by baculovirus in Sf9 cells using axltide substrate and ATP by ADP-Glo luminescence assay.

The target in assay [5] is Proto-oncogene tyrosine-protein kinase Src (Homo sapiens) (UniProt P12931). Briefly: Inhibition of human c-SRC at 10 uM using poly[Glu:Tyr] (4:1) as substrate by [gamma-33P]-ATP assay relative to control. In short, it runs like this: as §2
Assay [6] addresses Mast/stem cell growth factor receptor Kit (Homo sapiens) (UniProt P10721). The experiment in a line: Inhibition of human c-KIT at 10 uM using poly[Glu:Tyr] (4:1) as substrate by [gamma-33P]-ATP assay relative to control. In short, it runs like this:
as §2

For assay [7], the target named is Serine/threonine-protein kinase PLK1 (Homo sapiens, UniProt P53350). Briefly: Inhibition of human PLK1 at 10 uM using casein as substrate by [gamma-33P]-ATP assay relative to control. Put shortly:
as §2

The target of assay [8] is Vascular endothelial growth factor receptor 1 (Homo sapiens) (UniProt P17948). Briefly: Inhibition of human FLT1 at 10 uM using poly[Glu:Tyr] (4:1) as substrate by [gamma-33P]-ATP assay relative to control. In short, it runs like this: as §1
Sequence of Vascular endothelial growth factor receptor 1 (Homo sapiens) (P17948 whole entry): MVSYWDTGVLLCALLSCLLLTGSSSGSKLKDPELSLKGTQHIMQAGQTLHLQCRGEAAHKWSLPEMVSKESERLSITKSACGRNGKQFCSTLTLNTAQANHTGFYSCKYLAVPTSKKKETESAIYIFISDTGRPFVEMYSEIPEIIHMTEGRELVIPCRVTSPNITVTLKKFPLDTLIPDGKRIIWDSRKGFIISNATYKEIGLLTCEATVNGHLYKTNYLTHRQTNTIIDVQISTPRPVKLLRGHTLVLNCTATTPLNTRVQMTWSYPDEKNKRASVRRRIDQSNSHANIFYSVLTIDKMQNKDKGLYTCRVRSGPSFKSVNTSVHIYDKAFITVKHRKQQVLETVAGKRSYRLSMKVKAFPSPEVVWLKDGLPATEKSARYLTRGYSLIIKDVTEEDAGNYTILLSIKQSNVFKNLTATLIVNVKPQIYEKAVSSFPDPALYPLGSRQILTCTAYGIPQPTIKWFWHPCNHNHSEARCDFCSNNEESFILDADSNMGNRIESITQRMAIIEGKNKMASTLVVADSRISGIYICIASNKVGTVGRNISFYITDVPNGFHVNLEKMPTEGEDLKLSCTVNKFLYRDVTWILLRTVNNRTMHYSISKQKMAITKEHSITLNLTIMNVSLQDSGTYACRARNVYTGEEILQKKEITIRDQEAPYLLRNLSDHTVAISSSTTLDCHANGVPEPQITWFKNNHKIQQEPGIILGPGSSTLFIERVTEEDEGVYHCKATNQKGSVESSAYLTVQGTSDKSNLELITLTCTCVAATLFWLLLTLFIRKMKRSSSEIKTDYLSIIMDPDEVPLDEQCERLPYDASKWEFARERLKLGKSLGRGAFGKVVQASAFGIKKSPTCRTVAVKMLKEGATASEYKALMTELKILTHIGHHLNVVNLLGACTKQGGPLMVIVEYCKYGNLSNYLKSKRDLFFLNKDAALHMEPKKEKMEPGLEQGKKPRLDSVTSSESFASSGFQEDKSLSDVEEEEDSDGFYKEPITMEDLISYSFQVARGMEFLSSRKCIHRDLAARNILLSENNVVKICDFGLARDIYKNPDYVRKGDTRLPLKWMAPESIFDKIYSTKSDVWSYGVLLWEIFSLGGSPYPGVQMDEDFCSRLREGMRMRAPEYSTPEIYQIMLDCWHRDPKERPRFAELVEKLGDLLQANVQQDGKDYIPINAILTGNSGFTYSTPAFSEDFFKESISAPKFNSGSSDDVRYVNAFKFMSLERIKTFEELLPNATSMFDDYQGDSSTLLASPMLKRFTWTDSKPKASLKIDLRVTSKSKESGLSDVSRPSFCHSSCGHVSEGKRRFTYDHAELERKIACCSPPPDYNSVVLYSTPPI
Assay [9] addresses Serine/threonine-protein kinase pim-1 (Homo sapiens) (UniProt P11309). The experiment in a line: Inhibition of human PIM1 at 10 uM using KKRNRTLTK as substrate by [gamma-33P]-ATP assay relative to control. In short, it runs like this: as §2
The target of assay [10] is Tyrosine-protein kinase receptor TYRO3 (Homo sapiens) (UniProt Q06418). The experiment in a line: Inhibition of human TYRO3 at 10 uM using poly[Glu:Tyr] (4:1) as substrate by [gamma-33P]-ATP assay relative to control. In short, it runs like this:
as §2

The target of assay [11] is DNA-dependent protein kinase catalytic subunit (Homo sapiens) (UniProt P78527). Briefly: Inhibition of human DNA-PK at 10 uM using EPPLSQEAFADLWKK as substrate by [gamma-33P]-ATP assay relative to control. Put shortly:
as §1

Assay [12] has as its target High affinity nerve growth factor receptor (Homo sapiens) (UniProt P04629). Briefly: Inhibition of human TRKA at 10 uM using poly[Glu:Tyr] (4:1) as substrate by [gamma-33P]-ATP assay relative to control. Put shortly:
as §2

In the next assay the test system is HepG2. Briefly: Antiproliferative activity against human HepG2 cells after 2 days by spectrophotometric analysis. In kind it is functional. The conditions noted are these: HepG2, 48 h.
Assay [13] has as its target Ephrin type-A receptor 1 (Homo sapiens) (UniProt P21709). The experiment in a line: Inhibition of human EPHA1 at 10 uM using poly[Glu:Tyr] (4:1) as substrate by [gamma-33P]-ATP assay relative to control. In short, it runs like this: as §1
Assay [14] has as its target Activated CDC42 kinase 1 (Homo sapiens) (UniProt Q07912). The experiment in a line: Inhibition of human ACK1 at 10 uM using EAIYAAPFAKKK as substrate by [gamma-33P]-ATP assay relative to control. Put shortly:
as §1

The test system of the next assay is HCT-116. The experiment in a line: Antiproliferative activity against human HCT116 cells after 2 days by spectrophotometric analysis. In kind it is functional. Conditions: HCT-116, 48 h.
Assay [15] deals with ALK tyrosine kinase receptor (Homo sapiens) (UniProt Q9UM73). The experiment in a line: Inhibition of human ALK at 10 uM using poly[Glu:Tyr] (4:1) as substrate by [gamma-33P]-ATP assay relative to control. Put shortly:
as §1

Assay [16] deals with Tyrosine-protein kinase SYK (Homo sapiens, UniProt P43405). Briefly: Inhibition of human SYK at 10 uM using poly[Glu:Tyr] (4:1) as substrate by [gamma-33P]-ATP assay relative to control. Put shortly: as §2
Another assay deals with U-87 MG. Briefly: Antiproliferative activity against human U87MG cells after 2 days by spectrophotometric analysis. In kind it is functional, U-87MG ATCC. Conditions: 48 h.
The target in another assay is Aurora kinase A (Homo sapiens, UniProt O14965). Briefly: Inhibition of human AuroraA using [H-LRRASLG] as substrate by [gamma-33P]-ATP assay.
Sequence of Aurora kinase A (O14965 whole entry): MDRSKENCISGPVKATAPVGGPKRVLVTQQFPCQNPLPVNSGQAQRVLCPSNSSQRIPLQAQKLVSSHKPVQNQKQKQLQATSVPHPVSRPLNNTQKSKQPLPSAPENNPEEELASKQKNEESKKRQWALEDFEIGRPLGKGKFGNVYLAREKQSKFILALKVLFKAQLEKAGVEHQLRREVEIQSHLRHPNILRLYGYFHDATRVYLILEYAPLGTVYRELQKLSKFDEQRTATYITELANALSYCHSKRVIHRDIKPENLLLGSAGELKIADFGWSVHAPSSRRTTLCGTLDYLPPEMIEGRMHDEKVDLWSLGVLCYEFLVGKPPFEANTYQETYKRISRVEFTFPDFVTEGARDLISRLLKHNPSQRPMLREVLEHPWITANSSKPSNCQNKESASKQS
The next assay has as its system A549. The experiment in a line: Antiproliferative activity against human A549 cells after 2 days by spectrophotometric analysis. Conditions: A549, 48 h. In kind it is functional.

Sequence of Ephrin type-A receptor 1 (Homo sapiens) (P21709 whole entry): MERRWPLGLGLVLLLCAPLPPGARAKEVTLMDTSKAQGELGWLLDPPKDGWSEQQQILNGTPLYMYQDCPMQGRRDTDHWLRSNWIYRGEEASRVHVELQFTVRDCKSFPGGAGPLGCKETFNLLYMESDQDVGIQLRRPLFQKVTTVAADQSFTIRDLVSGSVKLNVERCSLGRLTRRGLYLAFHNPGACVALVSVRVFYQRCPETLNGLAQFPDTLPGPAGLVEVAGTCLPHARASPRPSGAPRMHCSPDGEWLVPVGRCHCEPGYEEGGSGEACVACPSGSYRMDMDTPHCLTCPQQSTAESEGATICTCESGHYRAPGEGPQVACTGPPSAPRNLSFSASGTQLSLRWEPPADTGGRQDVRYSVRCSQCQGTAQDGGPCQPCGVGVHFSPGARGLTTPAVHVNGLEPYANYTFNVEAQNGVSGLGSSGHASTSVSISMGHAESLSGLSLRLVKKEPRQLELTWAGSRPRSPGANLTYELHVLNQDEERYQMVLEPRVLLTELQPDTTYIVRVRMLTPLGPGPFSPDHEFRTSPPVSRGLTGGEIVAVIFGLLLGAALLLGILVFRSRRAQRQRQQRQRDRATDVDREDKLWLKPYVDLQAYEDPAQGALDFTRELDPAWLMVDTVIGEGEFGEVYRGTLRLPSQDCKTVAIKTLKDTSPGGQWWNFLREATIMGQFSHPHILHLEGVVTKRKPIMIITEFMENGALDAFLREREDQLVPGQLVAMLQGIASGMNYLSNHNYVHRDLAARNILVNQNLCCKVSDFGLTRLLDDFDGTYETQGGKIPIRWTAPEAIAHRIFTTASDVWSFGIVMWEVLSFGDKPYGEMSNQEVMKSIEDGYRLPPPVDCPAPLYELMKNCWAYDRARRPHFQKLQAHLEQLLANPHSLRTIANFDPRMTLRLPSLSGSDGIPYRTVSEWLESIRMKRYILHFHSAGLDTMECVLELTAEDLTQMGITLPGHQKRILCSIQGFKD
Sequence of Serine/threonine-protein kinase PLK1 (P53350 whole entry): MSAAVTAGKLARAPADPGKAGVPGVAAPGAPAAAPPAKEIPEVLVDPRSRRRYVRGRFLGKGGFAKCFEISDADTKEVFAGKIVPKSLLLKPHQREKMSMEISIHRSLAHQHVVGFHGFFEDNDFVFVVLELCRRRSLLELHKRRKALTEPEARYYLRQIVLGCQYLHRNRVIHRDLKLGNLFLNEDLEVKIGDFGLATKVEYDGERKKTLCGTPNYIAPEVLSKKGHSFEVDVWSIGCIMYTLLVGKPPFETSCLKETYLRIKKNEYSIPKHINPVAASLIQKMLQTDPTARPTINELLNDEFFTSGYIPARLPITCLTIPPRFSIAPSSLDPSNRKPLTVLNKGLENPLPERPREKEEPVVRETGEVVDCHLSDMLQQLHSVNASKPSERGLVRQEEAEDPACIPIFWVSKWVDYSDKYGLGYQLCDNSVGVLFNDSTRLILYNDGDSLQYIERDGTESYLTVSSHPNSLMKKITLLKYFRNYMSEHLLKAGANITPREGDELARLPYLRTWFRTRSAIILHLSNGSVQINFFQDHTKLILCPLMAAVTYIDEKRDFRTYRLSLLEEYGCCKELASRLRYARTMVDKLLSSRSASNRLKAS
Sequence of Serine/threonine-protein kinase Chk1 (Homo sapiens) (O14757 whole entry): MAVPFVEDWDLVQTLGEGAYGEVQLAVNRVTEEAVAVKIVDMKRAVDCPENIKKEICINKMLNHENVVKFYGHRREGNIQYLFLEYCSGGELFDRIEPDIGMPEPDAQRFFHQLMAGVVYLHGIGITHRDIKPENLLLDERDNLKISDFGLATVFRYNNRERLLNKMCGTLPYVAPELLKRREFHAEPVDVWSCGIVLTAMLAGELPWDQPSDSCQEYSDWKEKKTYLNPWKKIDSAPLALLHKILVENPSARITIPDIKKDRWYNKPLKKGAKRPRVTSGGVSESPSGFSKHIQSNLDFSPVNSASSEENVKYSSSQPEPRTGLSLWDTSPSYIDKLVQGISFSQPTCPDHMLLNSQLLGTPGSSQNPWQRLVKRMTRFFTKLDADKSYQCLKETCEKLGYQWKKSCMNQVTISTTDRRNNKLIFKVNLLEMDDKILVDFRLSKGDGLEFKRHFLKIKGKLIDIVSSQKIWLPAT

As usually defined, the GI50 is the concentration giving 50% growth inhibition. Usually inhibition stands for the drop in the measured response relative to a control, in per cent. A word on the IC50: it is the concentration at which inhibition is half-maximal. For `CC(=O)N1CCN(c2ccc(Nc3ncc(C(F)(F)F)c(N4Cc5cccc(N(C)S(C)(=O)=O)c5C4)n3)cc2)CC1`, the GI50 in the assay with A-375 turned out to be 1000 nM; in the assay on HepG2, 1400 nM; in the assay with HCT-116 it was 420 nM; in the assay on U-87 MG, 22100 nM; in the assay on A549, 1300 nM. Moreover, the inhibition in [1] is 2%; in [2], 37.2%; in assay [3], 92.2%; in assay [5], 88.2%; in [6], 17.8%; in [7], 95.2%. For the same compound, the inhibition was 49% in [8]; 9.8% in [9]; 87.7% in assay [10]; -4% in assay [11]; 92.2% in assay [12]; 13.1% in assay [13]. Further, the inhibition was 91.1% in assay [14], 71.3% in assay [15] and 95.3% in assay [16]. For the same compound, the figures for the IC50 (in assay [4]; against Aurora kinase A) were less than 0.5 nM and 3 nM, respectively.
